# Legend:
# Assay type in all cases: functional
# Escherichia coli [1] = test: Antimicrobial activity against Escherichia coli AG100 after 18 hrs by rapid INT colorimetric assay; conditions: AG100, 18 h
# Summary of the method: (§1)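 Strains precultured overnight on Mueller-Hinton agar. Samples dissolved in DMSO-MHB, serially diluted twofold in MHB, inoculum 1.5 × 10^6 CFU/ml in MHB added; 37°C, 18 h; final DMSO <2.5%. 0.2 mg/ml INT then added, 30 min at 37°C. MIC = lowest concentration preventing yellow-to-pink reduction, i.e. complete growth inhibition.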
# Enterobacter cloacae [2] = test: Antimicrobial activity against Enterobacter cloacae Ec1194 after 18 hrs by rapid INT colorimetric assay; conditions: Ec1194, 18 h
# Summary of the method: (§2)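 Strains precultured overnight on Mueller-Hinton agar. Sample dissolved in DMSO-MHB, twofold serial dilutions in MHB, inoculum 1.5 × 10^6 CFU/ml; final DMSO below 2.5%. Incubated 37°C 18 h, then 0.2 mg/ml INT added, 30 min at 37°C. MIC = lowest concentration preventing yellow-to-pink change (complete growth inhibition). DMSO-only wells as negative control.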
# Klebsiella pneumoniae [3] = test: Antimicrobial activity against Klebsiella pneumoniae KP63 after 18 hrs by rapid INT colorimetric assay; conditions: KP63, 18 h; summary of the method: as §2
# Pseudomonas aeruginosa [4] = test: Antimicrobial activity against Pseudomonas aeruginosa PAO1 after 18 hrs by rapid INT colorimetric assay in presence of efflux pump inhibitor phenylalanine arginine; conditions: PAO1, 18 h
# Escherichia coli [5] = test: Antimicrobial activity against Escherichia coli ATCC 10536 after 18 hrs by rapid INT colorimetric assay; conditions: ATCC 10536, 18 h; summary of the method: as §2
# Klebsiella pneumoniae [6] = test: Antimicrobial activity against Klebsiella pneumoniae KP55 after 18 hrs by rapid INT colorimetric assay; conditions: KP55, 18 h; summary of the method: as §2
# Klebsiella aerogenes [7] = test: Antimicrobial activity against Enterobacter aerogenes EA298 after 18 hrs by rapid INT colorimetric assay; conditions: EA298, 18 h; summary of the method: as §1
# Klebsiella pneumoniae [8] = test: Antimicrobial activity against Klebsiella pneumoniae ATCC 11296 after 18 hrs by rapid INT colorimetric assay; conditions: ATCC 11296, 18 h; summary of the method: as §1
# Pseudomonas aeruginosa [9] = test: Antimicrobial activity against Pseudomonas aeruginosa PA124 after 18 hrs by rapid INT colorimetric assay; conditions: PA124, 18 h; summary of the method: as §1
# Escherichia coli [10] = test: Antimicrobial activity against Escherichia coli ATCC 8739 after 18 hrs by rapid INT colorimetric assay; conditions: ATCC 8739, 18 h; summary of the method: as §1
# Escherichia coli [11] = test: Antimicrobial activity against Escherichia coli AG100A after 18 hrs by rapid INT colorimetric assay in presence of efflux pump inhibitor phenylalanine arginine
# Escherichia coli [12] = test: Antimicrobial activity against Escherichia coli AG100A after 18 hrs by rapid INT colorimetric assay; summary of the method: as §1
# Enterobacter cloacae [13] = test: Antimicrobial activity against Enterobacter cloacae Ec07769 after 18 hrs by rapid INT colorimetric assay in presence of efflux pump inhibitor phenylalanine arginine; conditions: Ec07769, 18 h
# Enterobacter cloacae [14] = test: Antimicrobial activity against Enterobacter cloacae Ec07769 after 18 hrs by rapid INT colorimetric assay; conditions: Ec07769, 18 h; summary of the method: as §2
# Escherichia coli [15] = test: Antimicrobial activity against Escherichia coli ATCC 8739 after 18 hrs by rapid INT colorimetric assay in presence of efflux pump inhibitor phenylalanine arginine; conditions: ATCC 8739, 18 h
# Summary of the method: (§3)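 Broth microdilution MIC in Mueller-Hinton broth with PAßN at a final 20 μg/ml throughout. Twofold dilutions of sample from DMSO-MHB stock; inoculum 1.5 × 10^6 CFU/ml; 18 h at 37°C, final DMSO <2.5%. Growth read by INT (0.2 mg/ml, 30 min, 37°C). MIC taken as lowest concentration with no pink colour.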
# Klebsiella pneumoniae [16] = test: Antimicrobial activity against Klebsiella pneumoniae ATCC 11296 after 18 hrs by rapid INT colorimetric assay in presence of efflux pump inhibitor phenylalanine arginine; conditions: ATCC 11296, 18 h
# Klebsiella aerogenes [17] = test: Antimicrobial activity against Enterobacter aerogenes EA3 after 18 hrs by rapid INT colorimetric assay in presence of efflux pump inhibitor phenylalanine arginine; conditions: EA3, 18 h
# Escherichia coli [18] = test: Antimicrobial activity against tetracycline-resistant Escherichia coli AG102 after 18 hrs by rapid INT colorimetric assay in presence of efflux pump inhibitor phenylalanine arginine; conditions: AG102, 18 h; summary of the method: as §3
# Klebsiella aerogenes [19] = test: Antimicrobial activity against Enterobacter aerogenes ATCC 13048 after 18 hrs by rapid INT colorimetric assay; conditions: ATCC 13048, 18 h; summary of the method: as §2
# Klebsiella aerogenes [20] = test: Antimicrobial activity against Enterobacter aerogenes ATCC 13048 after 18 hrs by rapid INT colorimetric assay in presence of efflux pump inhibitor phenylalanine arginine; conditions: ATCC 13048, 18 h
# Pseudomonas aeruginosa [21] = test: Antimicrobial activity against Pseudomonas aeruginosa PAO1 after 18 hrs by rapid INT colorimetric assay; conditions: PAO1, 18 h; summary of the method: as §1
# Escherichia coli [22] = test: Antimicrobial activity against Escherichia coli AG100 after 18 hrs by rapid INT colorimetric assay in presence of efflux pump inhibitor phenylalanine arginine; conditions: AG100, 18 h
# Klebsiella aerogenes [23] = test: Antimicrobial activity against Enterobacter aerogenes EA294 after 18 hrs by rapid INT colorimetric assay; conditions: EA294, 18 h; summary of the method: as §1
# Klebsiella pneumoniae [24] = test: Antimicrobial activity against Klebsiella pneumoniae KP55 after 18 hrs by rapid INT colorimetric assay in presence of efflux pump inhibitor phenylalanine arginine; conditions: KP55, 18 h
# Klebsiella aerogenes [25] = test: Antimicrobial activity against Enterobacter aerogenes EA5 after 18 hrs by rapid INT colorimetric assay; conditions: EA5, 18 h; summary of the method: as §2
# Klebsiella aerogenes [26] = test: Antimicrobial activity against Enterobacter aerogenes EA298 after 18 hrs by rapid INT colorimetric assay in presence of efflux pump inhibitor phenylalanine arginine; conditions: EA298, 18 h
# Klebsiella aerogenes [27] = test: Antimicrobial activity against Enterobacter aerogenes EA3 after 18 hrs by rapid INT colorimetric assay; conditions: EA3, 18 h; summary of the method: as §2
# Klebsiella aerogenes [28] = test: Antimicrobial activity against Enterobacter aerogenes EA-CM64 after 18 hrs by rapid INT colorimetric assay; conditions: EA-CM64, 18 h; summary of the method: as §1
# Escherichia coli [29] = test: Antimicrobial activity against tetracycline-resistant Escherichia coli AG100A after 18 hrs by rapid INT colorimetric assay; summary of the method: as §1
# Pseudomonas aeruginosa [30] = test: Antimicrobial activity against Pseudomonas aeruginosa PA124 after 18 hrs by rapid INT colorimetric assay in presence of efflux pump inhibitor phenylalanine arginine; conditions: PA124, 18 h
# Escherichia coli [31] = test: Antimicrobial activity against tetracycline-resistant Escherichia coli AG102 after 18 hrs by rapid INT colorimetric assay; conditions: AG102, 18 h; summary of the method: as §1
# Klebsiella pneumoniae [32] = test: Antimicrobial activity against Klebsiella pneumoniae KP63 after 18 hrs by rapid INT colorimetric assay in presence of efflux pump inhibitor phenylalanine arginine; conditions: KP63, 18 h
# Klebsiella aerogenes [33] = test: Antimicrobial activity against Enterobacter aerogenes EA289 after 18 hrs by rapid INT colorimetric assay in presence of efflux pump inhibitor phenylalanine arginine; conditions: EA289, 18 h
# Klebsiella aerogenes [34] = test: Antimicrobial activity against Enterobacter aerogenes EA5 after 18 hrs by rapid INT colorimetric assay in presence of efflux pump inhibitor phenylalanine arginine; conditions: EA5, 18 h
# Enterobacter cloacae [35] = test: Antimicrobial activity against Enterobacter cloacae Ec1194 after 18 hrs by rapid INT colorimetric assay in presence of efflux pump inhibitor phenylalanine arginine; conditions: Ec1194, 18 h; summary of the method: as §3
# Klebsiella aerogenes [36] = test: Antimicrobial activity against Enterobacter aerogenes EA-CM64 after 18 hrs by rapid INT colorimetric assay in presence of efflux pump inhibitor phenylalanine arginine; conditions: EA-CM64, 18 h
# Escherichia coli [37] = test: Antimicrobial activity against Escherichia coli ATCC 10536 after 18 hrs by rapid INT colorimetric assay in presence of efflux pump inhibitor phenylalanine arginine beta-naphthylamide; conditions: ATCC 10536, 18 h; summary of the method: as §3
# Klebsiella aerogenes [38] = test: Antimicrobial activity against Enterobacter aerogenes EA294 after 18 hrs by rapid INT colorimetric assay in presence of efflux pump inhibitor phenylalanine arginine; conditions: EA294, 18 h
# Escherichia coli [39] = test: Antimicrobial activity against tetracycline-resistant Escherichia coli AG100A after 18 hrs by rapid INT colorimetric assay in presence of efflux pump inhibitor phenylalanine arginine; summary of the method: as §3
# Klebsiella aerogenes [40] = test: Antimicrobial activity against Enterobacter aerogenes EA289 after 18 hrs by rapid INT colorimetric assay; conditions: EA289, 18 h; summary of the method: as §2
# Klebsiella aerogenes [41] = test: Antimicrobial activity against Enterobacter aerogenes EA27 after 18 hrs by rapid INT colorimetric assay in presence of efflux pump inhibitor phenylalanine arginine; conditions: EA27, 18 h
# Klebsiella aerogenes [42] = test: Antimicrobial activity against Enterobacter aerogenes EA27 after 18 hrs by rapid INT colorimetric assay; conditions: EA27, 18 h; summary of the method: as §2
compound,measurement,setting,value
CC1=C(c2c(C)cc(O)c3c2C(=O)C(c2c(O)c4c(C)cccc4oc2=O)=C(c2c(O)c4c(C)cccc4oc2=O)C3=O)C(=O)c2c(O)cccc2C1=O [DIOSPYRONE],MIC,Escherichia coli [1],64 µg/mL
same,MIC,Enterobacter cloacae [2],32 µg/mL
same,MIC,Klebsiella pneumoniae [3],32 µg/mL
same,MIC,Pseudomonas aeruginosa [4],4 µg/mL
same,MIC,Escherichia coli [5],32 µg/mL
same,MIC,Klebsiella pneumoniae [6],64 µg/mL
same,MIC,Klebsiella aerogenes [7],32 µg/mL
same,MIC,Klebsiella pneumoniae [8],32 µg/mL
same,MIC,Pseudomonas aeruginosa [9],64 µg/mL
same,MIC,Escherichia coli [10],128 µg/mL
same,MIC,Escherichia coli [11],0.12 µg/mL
same,MIC,Escherichia coli [12],4 µg/mL
same,MIC,Enterobacter cloacae [13],8 µg/mL
same,MIC,Enterobacter cloacae [14],128 µg/mL
same,MIC,Escherichia coli [15],4 µg/mL
same,MIC,Klebsiella pneumoniae [16],2 µg/mL
same,MIC,Klebsiella aerogenes [17],64 µg/mL
same,MIC,Escherichia coli [18],2 µg/mL
same,MIC,Klebsiella aerogenes [19],128 µg/mL
same,MIC,Klebsiella aerogenes [20],32 µg/mL
same,MIC,Pseudomonas aeruginosa [21],64 µg/mL
same,MIC,Escherichia coli [22],1 µg/mL
same,MIC,Klebsiella aerogenes [23],128 µg/mL
same,MIC,Klebsiella pneumoniae [24],8 µg/mL
same,MIC,Klebsiella aerogenes [25],128 µg/mL
same,MIC,Klebsiella aerogenes [26],16 µg/mL
same,MIC,Klebsiella aerogenes [27],128 µg/mL
same,MIC,Klebsiella aerogenes [28],128 µg/mL
same,MIC,Escherichia coli [29],16 µg/mL
same,MIC,Pseudomonas aeruginosa [30],1 µg/mL
same,MIC,Escherichia coli [31],64 µg/mL
same,MIC,Klebsiella pneumoniae [32],4 µg/mL
same,MIC,Klebsiella aerogenes [33],8 µg/mL
same,MIC,Klebsiella aerogenes [34],64 µg/mL
same,MIC,Enterobacter cloacae [35],2 µg/mL
same,MIC,Klebsiella aerogenes [36],16 µg/mL
same,MIC,Escherichia coli [37],2 µg/mL
same,MIC,Klebsiella aerogenes [38],8 µg/mL
same,MIC,Escherichia coli [39],0.24 µg/mL
same,MIC,Klebsiella aerogenes [40],128 µg/mL
same,MIC,Klebsiella aerogenes [41],16 µg/mL
same,MIC,Klebsiella aerogenes [42],128 µg/mL
